# Test results reported in ChEMBL document CHEMBL1629494, “New amino acid esters of salicylanilides active against MDR-TB and other microbes” (Eur J Med Chem, 2010).
# Experiments:
# Type in all cases: functional
# Aspergillus fumigatus [1] = assay: Antifungal activity against Aspergillus fumigatus 231 after 24 hrs by broth microdilution method; conditions: Aspergillus fumigatus, 231, 24 h
# Trichosporon beigelii [2] = assay: Antifungal activity against Trichosporon beigelii 1188 after 48 hrs by broth microdilution method; conditions: Trichosporon beigelii, 1188, 48 h
# Pichia kudriavzevii [3] = assay: Antifungal activity against Candida krusei E28 after 48 hrs by broth microdilution method; conditions: E28, 48 h
# Aspergillus fumigatus [4] = assay: Antifungal activity against Aspergillus fumigatus 231 after 48 hrs by broth microdilution method; conditions: Aspergillus fumigatus, 231, 48 h
# Nakaseomyces glabratus [5] = assay: Antifungal activity against Candida glabrata 20/I after 48 hrs by broth microdilution method
# [6] = tested on: Mycobacterium tuberculosis; assay: Antimycobacterial activity against Mycobacterium tuberculosis H37Rv 331/88 after 21 days by micromethod; conditions: H37Rv 331/88, 504 h
# Outline: (§1)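 Micromethod in Sula semisynthetic medium, with compounds added as DMSO solutions at 1000, 500, 250, 125, 62, 32, 16, 8, 4, 2, 1, 0.5, 0.25. Inoculum dilutions: H37Rv 10^-3; M. avium 330/88 10^-5; M. kansasii 235/80 10^-4; M. kansasii 6509/96 10^-5. Incubated at 37 °C, read at 14 and 21 days, and at 7 days for M. kansasii. MIC was the lowest concentration inhibiting growth.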
# Mycobacterium kansasii [7] = assay: Antimycobacterial activity against Mycobacterium kansasii 6509/96 after 7 days by micromethod; conditions: 6509/96, 168 h; outline: as §1
# [8] = tested on: Trichophyton mentagrophytes; assay: Antifungal activity against Trichophyton mentagrophytes after 24 hrs by broth microdilution method
# Pichia kudriavzevii [9] = assay: Antifungal activity against Candida krusei E28 after 24 hrs by broth microdilution method; conditions: E28, 24 h
# Candida tropicalis [10] = assay: Antifungal activity against Candida tropicalis 156 after 48 hrs by broth microdilution method; conditions: Candida tropicalis, 156, 48 h
# Mycobacterium avium [11] = assay: Antimycobacterial activity against Mycobacterium avium
# Staphylococcus aureus [12] = assay: Antibacterial activity against Staphylococcus aureus CCM 4516/08 after 24 hrs by broth microdilution method; conditions: CCM 4516/08, 24 h
# Outline: (§2)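 Broth microdilution following […], with twofold compound dilutions in Mueller-Hinton bouillon. Incubated 24 and 48 h at 35 °C in the dark in a humid atmosphere. MIC (IC80) was taken as ≥80% growth reduction versus control, read visually and photometrically.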
# Escherichia coli [13] = assay: Antibacterial activity against Escherichia coli CCM 4517 after 24 hrs by broth microdilution method; conditions: CCM 4517, 24 h; outline: as §2
# Staphylococcus aureus [14] = assay: Antibacterial activity against Staphylococcus aureus CCM 4516/08 after 48 hrs by broth microdilution method; conditions: CCM 4516/08, 48 h; outline: as §2
# Mycobacterium avium [15] = assay: Antimycobacterial activity against multidrug-resistant Mycobacterium avium 330/88 after 14 days by micromethod; conditions: 330/88, 336 h; outline: as §1
# Staphylococcus aureus [16] = assay: Antibacterial activity against methicillin-resistant Staphylococcus aureus H5996/08 after 48 hrs by broth microdilution method; conditions: H5996/08, 48 h; outline: as §2
# [17] = tested on: Trichophyton mentagrophytes; assay: Antifungal activity against Trichophyton mentagrophytes after 48 hrs by broth microdilution method
# Enterococcus sp. [18] = assay: Antibacterial activity against Enterococcus sp. J14365/08 after 48 hrs by broth microdilution method; conditions: J14365/08, 48 h; outline: as §2
# Mycobacterium kansasii [19] = assay: Antimycobacterial activity against Mycobacterium kansasii 235/80 after 14 days by micromethod; conditions: 235/80, 336 h; outline: as §1
# Mycobacterium kansasii [20] = assay: Antimycobacterial activity against Mycobacterium kansasii 235/80 after 7 days by micromethod; conditions: 235/80, 168 h; outline: as §1
# Lichtheimia corymbifera [21] = assay: Antifungal activity against Absidia corymbifera 272 after 24 hrs by broth microdilution method; conditions: Lichtheimia corymbifera, 272, 24 h
# Candida tropicalis [22] = assay: Antifungal activity against Candida tropicalis 156 after 24 hrs by broth microdilution method; conditions: Candida tropicalis, 156, 24 h
# Mycobacterium kansasii [23] = assay: Antimycobacterial activity against Mycobacterium kansasii 6509/96 after 14 days by micromethod; conditions: 6509/96, 336 h; outline: as §1
# [24] = tested on: Staphylococcus epidermidis; assay: Antibacterial activity against Staphylococcus epidermidis H6966/08 after 48 hrs by broth microdilution method; conditions: H6966/08, 48 h; outline: as §2
# Candida albicans [25] = assay: Antifungal activity against Candida albicans ATCC 44859 after 24 hrs by broth microdilution method; conditions: ATCC 44859, 24 h
# Klebsiella pneumoniae [26] = assay: Antibacterial activity against Klebsiella pneumoniae D11750/08 after 24 hrs by broth microdilution method; conditions: D11750/08, 24 h; outline: as §2
# Enterococcus sp. [27] = assay: Antibacterial activity against Enterococcus sp. J14365/08 after 24 hrs by broth microdilution method; conditions: J14365/08, 24 h; outline: as §2
# [28] = tested on: Mycobacterium tuberculosis; assay: Antimycobacterial activity against Mycobacterium tuberculosis H37Rv 331/88 after 14 days by micromethod; conditions: H37Rv 331/88, 336 h; outline: as §1
# Trichosporon beigelii [29] = assay: Antifungal activity against Trichosporon beigelii 1188 after 24 hrs by broth microdilution method; conditions: Trichosporon beigelii, 1188, 24 h
# [30] = tested on: Staphylococcus epidermidis; assay: Antibacterial activity against Staphylococcus epidermidis H6966/08 after 24 hrs by broth microdilution method; conditions: H6966/08, 24 h; outline: as §2
# Mycobacterium kansasii [31] = assay: Antimycobacterial activity against Mycobacterium kansasii
# Mycobacterium avium [32] = assay: Antimycobacterial activity against multidrug-resistant Mycobacterium avium 330/88 after 21 days by micromethod; conditions: 330/88, 504 h; outline: as §1
# Candida albicans [33] = assay: Antifungal activity against Candida albicans ATCC 44859 after 48 hrs by broth microdilution method; conditions: ATCC 44859, 48 h
# Nakaseomyces glabratus [34] = assay: Antifungal activity against Candida glabrata 20/I after 24 hrs by broth microdilution method
# Escherichia coli [35] = assay: Antibacterial activity against Escherichia coli CCM 4517 after 48 hrs by broth microdilution method; conditions: CCM 4517, 48 h; outline: as §2
# Mycobacterium kansasii [36] = assay: Antimycobacterial activity against Mycobacterium kansasii 235/80 after 21 days by micromethod; conditions: 235/80, 504 h; outline: as §1
# Klebsiella pneumoniae [37] = assay: Antibacterial activity against Klebsiella pneumoniae D11750/08 after 48 hrs by broth microdilution method; conditions: D11750/08, 48 h; outline: as §2
# [38] = tested on: Mycobacterium tuberculosis; assay: Antimycobacterial activity against drug-sensitive Mycobacterium tuberculosis
# Staphylococcus aureus [39] = assay: Antibacterial activity against methicillin-resistant Staphylococcus aureus H5996/08 after 24 hrs by broth microdilution method; conditions: H5996/08, 24 h; outline: as §2
# Mycobacterium kansasii [40] = assay: Antimycobacterial activity against Mycobacterium kansasii 6509/96 after 21 days by micromethod; conditions: 6509/96, 504 h; outline: as §1
# Lichtheimia corymbifera [41] = assay: Antifungal activity against Absidia corymbifera 272 after 48 hrs by broth microdilution method; conditions: Lichtheimia corymbifera, 272, 48 h
smiles,measurement,setting,value
CC(=O)N[C@@H](Cc1ccccc1)C(=O)Oc1cc(Cl)ccc1C(=O)Nc1ccc(C(F)(F)F)cc1,MIC,Aspergillus fumigatus [1],62.5 µM
same,MIC,Trichosporon beigelii [2],> 125 µM
same,MIC,Pichia kudriavzevii [3],> 125 µM
same,MIC,Aspergillus fumigatus [4],> 125 µM
same,MIC,Nakaseomyces glabratus [5],> 125 µM
same,MIC,[6],16 µM
same,MIC,Mycobacterium kansasii [7],4 µM
same,MIC,[8],125 µM
same,MIC,Pichia kudriavzevii [9],62.5 µM
same,MIC,Candida tropicalis [10],> 125 µM
same,MIC,Mycobacterium avium [11],1 µM
same,MIC,Staphylococcus aureus [12],125 µM
same,MIC,Escherichia coli [13],> 125 µM
same,MIC,Staphylococcus aureus [14],> 125 µM
same,MIC,Mycobacterium avium [15],16 µM
same,MIC,Staphylococcus aureus [16],> 125 µM
same,MIC,[17],> 125 µM
same,MIC,Enterococcus sp. [18],> 125 µM
same,MIC,Mycobacterium kansasii [19],4 µM
same,MIC,Mycobacterium kansasii [20],4 µM
same,MIC,Lichtheimia corymbifera [21],62.5 µM
same,MIC,Candida tropicalis [22],> 125 µM
same,MIC,Mycobacterium kansasii [23],8 µM
same,MIC,[24],> 125 µM
same,MIC,Candida albicans [25],> 125 µM
same,MIC,Klebsiella pneumoniae [26],> 125 µM
same,MIC,Enterococcus sp. [27],125 µM
same,MIC,[28],8 µM
same,MIC,Trichosporon beigelii [29],125 µM
same,MIC,[30],125 µM
same,MIC,Mycobacterium kansasii [31],1 µM
same,MIC,Mycobacterium avium [32],32 µM
same,MIC,Candida albicans [33],> 125 µM
same,MIC,Nakaseomyces glabratus [34],> 125 µM
same,MIC,Escherichia coli [35],> 125 µM
same,MIC,Mycobacterium kansasii [36],4 µM
same,MIC,Klebsiella pneumoniae [37],> 125 µM
same,MIC,[38],1 µM
same,MIC,Staphylococcus aureus [39],125 µM
same,MIC,Mycobacterium kansasii [40],8 µM
same,MIC,Lichtheimia corymbifera [41],> 125 µM
